Viability and Activity data for eight molecules are collected here from ChEMBL document CHEMBL4130578, “Synthesis, biological evaluation and structure-activity relationship studies of hederacolchiside E and its derivatives as potential anti-Alzheimer agents” (Eur J Med Chem, 2018).

The source made the active and inactive calls. The calls are words filed in the database; no cut-off is given here.

Data set [1] has as its system PC-12. The data set is described as follows: Cytoprotection against amyloid beta (1 to 42)-induced cell injury in rat PC12 cells assessed as cell viability at 50 uM preincubated for 12 hrs followed by amyloid beta (1 to 42) addition measured after 12 hrs by MTT assay (reference value: 55.3 +/- 1.5%). The note with it: read-out: Activity. The data set is classed as functional. On the technique in general: Formazan colour is commonly taken as a measure of viable cells.

Data set [2] deals with PC-12. Description: Cytotoxicity against rat PC12 cells assessed as decrease in cell viability at high concentration after 12 hrs by MTT assay. It is filed as cell-based. The note with it: pc-12, 12 h.
Data set [3] has as its system PC-12. Description: Cytoprotection against amyloid beta (1 to 42)-induced cell injury in rat PC12 cells assessed as cell viability at 10 uM preincubated for 12 hrs followed by amyloid beta (1 to 42) addition measured after 12 hrs by MTT assay (reference value: 55.3 +/- 1.5%). The data set is classed as functional. The note with it: read-out: Activity.
Data set [4] concerns PC-12. The data set is described as follows: Cytoprotection against H2O2-induced cell injury in rat PC12 cells assessed as increase in cell viability at 1 to 10 uM preincubated for 12 hrs followed by H2O2 addition measured after 12 hrs by MTT assay. It is filed as functional, cell-based. Put shortly:
(§1)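 PC12 cells grown in RPMI-1640 with 15% FBS and penicillin/streptomycin, subcultured every 2 days and cultured 8 days before use. Cells seeded at 1 × 10^4/well, after 12 h pretreated with compound 12 h, then exposed to 200 µM H2O2 for 12 h. MTT added for 4 h, formazan dissolved in DMSO, OD 490 nm read. Viability given as % of untreated control, mean ± SD, n = 3, ANOVA with Dunnett's test.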

For data set [5], the system named is PC-12. Description: Cytotoxicity against rat PC12 cells assessed as decrease in cell viability at 50 uM after 12 hrs by MTT assay. The note with it: pc-12, 12 h. It is filed as cell-based.
For data set [6], the system named is PC-12. The data set is described as follows: Cytoprotection against H2O2-induced cell injury in rat PC12 cells assessed as increase in cell viability preincubated for 12 hrs followed by H2O2 addition measured after 12 hrs by MTT assay. It is filed as functional, cell-based. Put shortly: as §1
For data set [7], the system named is PC-12. The data set is described as follows: Cytoprotection against amyloid beta (1 to 42)-induced cell injury in rat PC12 cells assessed as cell viability at 100 uM preincubated for 12 hrs followed by amyloid beta (1 to 42) addition measured after 12 hrs by MTT assay (reference value: 55.3 +/- 1.5%). The note with it: read-out: Activity. The data set is classed as functional.

For `C[C@@H]1O[C@@H](O[C@H]2[C@H](O[C@H]3CC[C@]4(C)[C@H]5CC=C6[C@@H]7CC(C)(C)CC[C@]7(C(=O)O[C@@H]7O[C@H](CO)[C@@H](O)[C@H](O)[C@H]7O)CC[C@@]6(C)[C@]5(C)CC[C@H]4C3(C)C)OC[C@H](O[C@@H]3O[C@H](CO)[C@@H](O)[C@H](O)[C@H]3O)[C@@H]2O)[C@H](O)[C@H](O)[C@H]1O`, the viability at 50 µM in data set [1] was found to be 10.3%. In data set [2], the Activity result is “Toxic”. In addition, the viability at 10 µM in data set [3] turned out to be 14.5%.
Regarding `C[C@@H]1O[C@@H](O[C@H]2[C@H](O[C@H]3CC[C@]4(C)[C@H]5CC=C6[C@@H]7CC(C)(C)CC[C@]7(C(=O)O[C@@H]7O[C@H](CO[C@@H]8O[C@H](CO)[C@@H](O[C@@H]9O[C@@H](C)[C@H](O)[C@@H](O)[C@H]9O)[C@H](O)[C@H]8O)[C@@H](O)[C@H](O)[C@H]7O)CC[C@@]6(C)[C@]5(C)CC[C@H]4C3(C)C)OC[C@H](O)[C@@H]2O)[C@H](O)[C@H](O)[C@H]1O` [HEDERASAPONIN B], the viability at 50 µM in data set [1] is 60.3%. Besides, the outcome in data set [4] was Active. For the same molecule, the viability at 10 µM in data set [3] is 54.3%. In data set [5], the Activity result was “Toxic”.
Consider `C[C@@H]1O[C@@H](O[C@H]2[C@H](O[C@H]3CC[C@]4(C)[C@H]5CC=C6[C@@H]7CC(C)(C)CC[C@]7(C(=O)O[C@@H]7O[C@H](CO[C@@H]8O[C@H](CO)[C@@H](O[C@@H]9O[C@@H](C)[C@H](O)[C@@H](O)[C@H]9O)[C@H](O)[C@H]8O)[C@@H](O)[C@H](O)[C@H]7O)CC[C@@]6(C)[C@]5(C)CC[C@H]4C3(C)C)OC[C@H](O[C@@H]3O[C@H](CO)[C@H](O)[C@H](O)[C@H]3O)[C@@H]2O)[C@H](O)[C@H](O)[C@H]1O`, for which the viability at 50 µM in data set [1] was 58.6%. Further, in data set [6], the Activity entry is “Dose-dependent effect”. In addition, in data set [3], the viability at 10 µM was determined as 52.6%.
Turning to `C[C@@H]1O[C@@H](O[C@H]2[C@H](O[C@H]3CC[C@]4(C)[C@H]5CC=C6[C@@H]7CC(C)(C)CC[C@]7(C(=O)O[C@@H]7O[C@H](CO[C@@H]8O[C@H](CO)[C@@H](O)[C@H](O)[C@H]8O)[C@@H](O)[C@H](O)[C@H]7O)CC[C@@]6(C)[C@]5(C)CC[C@H]4C3(C)C)OC[C@H](O[C@@H]3O[C@H](CO)[C@@H](O)[C@H](O)[C@H]3O)[C@@H]2O)[C@H](O)[C@H](O)[C@H]1O`, the viability at 50 µM in data set [1] was determined as 19.8%. Besides, the Activity entry in data set [2] is on record as “Toxic”. For the same molecule, the viability at 10 µM in data set [3] came out at 29.5%.
`C[C@@H]1O[C@@H](O[C@H]2[C@H](O[C@H]3CC[C@]4(C)[C@H]5CC=C6[C@@H]7CC(C)(C)CC[C@]7(C(=O)O[C@@H]7O[C@H](CO[C@@H]8O[C@H](CO)[C@@H](O[C@@H]9O[C@@H](C)[C@H](O)[C@@H](O)[C@H]9O)[C@H](O)[C@H]8O)[C@@H](O)[C@H](O)[C@H]7O)CC[C@@]6(C)[C@]5(C)CC[C@H]4C3(C)C)OC[C@H](O[C@@H]3OC[C@@H](O)[C@H](O)[C@H]3O)[C@@H]2O)[C@H](O)[C@H](O)[C@H]1O`: the viability at 50 µM in data set [1] was determined as 55.7%. For the same molecule, the Activity result in data set [6] is “Dose-dependent effect”. Besides, in data set [3], the viability at 10 µM is 52.7%.
In the same order, the values of `C[C@@H]1O[C@@H](O[C@H]2[C@H](O[C@H]3CC[C@]4(C)[C@H]5CC=C6[C@@H]7CC(C)(C)CC[C@]7(C(=O)O[C@@H]7O[C@H](CO[C@@H]8O[C@H](CO)[C@@H](O[C@@H]9O[C@@H](C)[C@H](O)[C@@H](O)[C@H]9O)[C@H](O)[C@H]8O)[C@@H](O)[C@H](O)[C@H]7O)CC[C@@]6(C)[C@]5(C)CC[C@H]4C3(C)C)OC[C@H](O[C@@H]3OC[C@H](O)[C@H](O)[C@H]3O)[C@@H]2O)[C@H](O)[C@H](O)[C@H]1O` are 59.7%, “Dose-dependent effect” and 58.3%.
Consider `C[C@@H]1O[C@@H](O[C@H]2[C@H](O[C@H]3CC[C@]4(C)[C@H]5CC=C6[C@@H]7CC(C)(C)CC[C@]7(C(=O)O[C@@H]7O[C@H](CO[C@@H]8O[C@H](CO)[C@@H](O[C@@H]9O[C@@H](C)[C@H](O)[C@@H](O)[C@H]9O)[C@H](O)[C@H]8O)[C@@H](O)[C@H](O)[C@H]7O)CC[C@@]6(C)[C@]5(C)CC[C@H]4C3(C)C)OC[C@H](O[C@@H]3O[C@@H](C)[C@H](O)[C@@H](O)[C@H]3O)[C@@H]2O)[C@H](O)[C@H](O)[C@H]1O`, for which the viability at 50 µM in data set [1] was 68.4%. Further, the Activity result in data set [6] is “Dose-dependent effect”. Besides, the viability at 10 µM in data set [3] was 61.4%. Also, the viability at 100 µM in data set [7] is 74.6%.
Turning to `C[C@@H]1O[C@@H](O[C@H]2[C@H](O[C@H]3CC[C@]4(C)[C@H]5CC=C6[C@@H]7CC(C)(C)CC[C@]7(C(=O)O[C@@H]7O[C@H](CO[C@@H]8O[C@H](CO)[C@@H](O[C@@H]9O[C@@H](C)[C@H](O)[C@@H](O)[C@H]9O)[C@H](O)[C@H]8O)[C@@H](O)[C@H](O)[C@H]7O)CC[C@@]6(C)[C@]5(C)CC[C@H]4C3(C)C)OC[C@H](O[C@@H]3O[C@H](CO)[C@@H](O)[C@H]3O)[C@@H]2O)[C@H](O)[C@H](O)[C@H]1O`, the viability at 50 µM in data set [1] worked out at 57.9%. Also, in data set [6], the Activity result was “Dose-dependent effect”. In addition, in data set [3], the viability at 10 µM came out at 58.5%.
